According to ChEMBL document CHEMBL1240409, “Design, synthesis and evaluation of (E)-alpha-benzylthio chalcones as novel inhibitors of BCR-ABL kinase” (Bioorg Med Chem, 2010):
pIC50: −log10 of the molar value. The source made the active and inactive calls. No cut-off for these calls is given here.

Columns and labels:
[1] = Aqueous solubility of the compound; assay type: physicochemical; details: buffer
[2] = test system: DU-145; assay: Growth inhibition of human DU145 cells after 96 hrs by trypan blue exclusion assay; assay type: functional; details: DU-145, 96 h
[3] = molecular target: Bcr/Abl fusion protein (Homo sapiens, UniProt P00519); assay: Inhibition of BCR/ABL p210 autophosphorylation in human K562 cells after 2 hrs by Western blot analysis; assay type: cell-based
Bcr/Abl fusion protein, sequence (P00519 whole entry, the tested form may be a part): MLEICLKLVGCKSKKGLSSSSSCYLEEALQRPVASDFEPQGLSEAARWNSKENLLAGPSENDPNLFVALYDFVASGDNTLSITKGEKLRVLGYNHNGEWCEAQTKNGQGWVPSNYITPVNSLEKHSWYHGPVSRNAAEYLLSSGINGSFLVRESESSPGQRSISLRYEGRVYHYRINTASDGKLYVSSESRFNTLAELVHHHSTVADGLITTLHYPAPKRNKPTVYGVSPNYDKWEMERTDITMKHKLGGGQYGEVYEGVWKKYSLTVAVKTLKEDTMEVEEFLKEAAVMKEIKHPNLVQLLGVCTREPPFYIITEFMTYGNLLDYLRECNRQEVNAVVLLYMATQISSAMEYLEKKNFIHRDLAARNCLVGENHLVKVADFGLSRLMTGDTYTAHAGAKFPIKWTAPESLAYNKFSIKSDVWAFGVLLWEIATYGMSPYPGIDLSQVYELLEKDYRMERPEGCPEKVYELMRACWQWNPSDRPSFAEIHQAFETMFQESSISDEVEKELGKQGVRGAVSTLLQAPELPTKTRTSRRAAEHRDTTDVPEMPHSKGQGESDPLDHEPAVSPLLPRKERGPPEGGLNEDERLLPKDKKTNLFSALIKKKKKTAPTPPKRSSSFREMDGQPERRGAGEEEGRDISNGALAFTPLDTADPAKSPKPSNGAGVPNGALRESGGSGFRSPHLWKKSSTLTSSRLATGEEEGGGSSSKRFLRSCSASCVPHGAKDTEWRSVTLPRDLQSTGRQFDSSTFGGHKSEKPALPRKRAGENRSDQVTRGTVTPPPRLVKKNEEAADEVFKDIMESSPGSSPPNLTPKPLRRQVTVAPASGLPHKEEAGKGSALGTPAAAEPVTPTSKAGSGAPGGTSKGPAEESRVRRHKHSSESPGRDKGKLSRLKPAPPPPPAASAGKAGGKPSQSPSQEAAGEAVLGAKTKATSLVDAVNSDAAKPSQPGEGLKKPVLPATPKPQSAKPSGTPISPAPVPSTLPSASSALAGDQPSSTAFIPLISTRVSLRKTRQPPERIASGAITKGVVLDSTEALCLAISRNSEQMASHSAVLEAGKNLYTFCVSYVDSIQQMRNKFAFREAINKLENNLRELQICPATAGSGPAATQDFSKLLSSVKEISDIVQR
Bcr/Abl fusion protein, sequence (P11274 whole entry, further chain, the tested form may be a part): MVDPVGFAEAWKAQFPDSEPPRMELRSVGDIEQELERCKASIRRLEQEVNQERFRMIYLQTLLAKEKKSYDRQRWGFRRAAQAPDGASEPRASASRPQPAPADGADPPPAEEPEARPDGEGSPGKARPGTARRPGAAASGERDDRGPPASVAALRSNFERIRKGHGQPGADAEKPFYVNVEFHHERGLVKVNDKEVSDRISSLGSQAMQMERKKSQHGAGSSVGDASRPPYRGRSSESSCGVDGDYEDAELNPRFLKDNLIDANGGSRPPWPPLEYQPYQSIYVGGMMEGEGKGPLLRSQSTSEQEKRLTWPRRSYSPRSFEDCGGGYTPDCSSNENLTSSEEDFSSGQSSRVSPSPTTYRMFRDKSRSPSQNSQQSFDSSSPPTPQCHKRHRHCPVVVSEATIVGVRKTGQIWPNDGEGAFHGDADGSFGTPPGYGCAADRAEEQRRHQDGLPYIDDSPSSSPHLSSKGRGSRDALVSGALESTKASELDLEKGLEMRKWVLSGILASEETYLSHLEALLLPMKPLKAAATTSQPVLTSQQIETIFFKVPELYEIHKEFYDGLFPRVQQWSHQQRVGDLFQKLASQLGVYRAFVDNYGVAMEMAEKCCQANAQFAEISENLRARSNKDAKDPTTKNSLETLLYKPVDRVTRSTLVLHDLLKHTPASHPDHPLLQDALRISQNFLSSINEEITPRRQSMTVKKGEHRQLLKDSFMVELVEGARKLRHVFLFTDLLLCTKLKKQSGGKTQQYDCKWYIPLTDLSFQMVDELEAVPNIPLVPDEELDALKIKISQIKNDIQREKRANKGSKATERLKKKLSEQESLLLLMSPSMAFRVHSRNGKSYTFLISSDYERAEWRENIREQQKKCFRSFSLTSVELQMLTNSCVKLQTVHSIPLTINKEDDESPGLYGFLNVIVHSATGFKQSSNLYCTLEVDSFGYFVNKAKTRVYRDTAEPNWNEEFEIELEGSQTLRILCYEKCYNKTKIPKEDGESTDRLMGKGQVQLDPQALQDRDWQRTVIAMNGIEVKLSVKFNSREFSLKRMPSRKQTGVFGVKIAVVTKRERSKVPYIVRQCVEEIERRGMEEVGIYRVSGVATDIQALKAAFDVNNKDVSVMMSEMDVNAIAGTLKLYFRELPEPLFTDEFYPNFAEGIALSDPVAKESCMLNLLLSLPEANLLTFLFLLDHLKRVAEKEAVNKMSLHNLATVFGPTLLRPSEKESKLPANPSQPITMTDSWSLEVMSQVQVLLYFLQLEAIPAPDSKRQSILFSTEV

[4] = test system: K562; assay: Growth inhibition of human K562 cells expressing p210Bcr/Abl after 96 hrs by trypan blue exclusion assay; assay type: functional, cell-based; details: K562, 96 h
Outline: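 K562 cells were kept in RPMI with 10% FBS and penicillin–streptomycin at 37 °C under 5% CO2. Cells were seeded at 1 × 10^5 cells/mL with a range of compound concentrations, using DMSO as the negative control. After 96 h, viability was counted by Trypan blue exclusion and expressed as percent of DMSO control to derive GI50.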

[5] = molecular target: Bcr/Abl fusion protein (Homo sapiens) (UniProt P00519+P11274); assay: Inhibition of BCR/ABL p210 autophosphorylation in human K562 cells at 0.2 to 10 uM after 2 hrs by Western blot analysis; assay type: cell-based
Bcr/Abl fusion protein (Homo sapiens), sequence (P00519 whole entry, looked up, the tested form may be a part): as the sequence (P00519 whole entry, the tested form may be a part) above
Bcr/Abl fusion protein (Homo sapiens), sequence (P11274 whole entry, looked up, the tested form may be a part): as the sequence (P11274 whole entry, further chain, the tested form may be a part) above
Outline: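 Exponentially growing K562 cells were treated for 2 h with rising compound concentrations, diluted from 10 mM DMSO stocks via 1000× DMSO working stocks, or with DMSO vehicle. Lysates were run on 10% SDS–PAGE. Blots were probed sequentially for phospho-BCR-ABL and total BCR-ABL, detected with infrared-dye secondaries, and quantified by densitometry. The phospho signal was normalized to total, with % inhibition relative to vehicle.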

[6] = Aqueous solubility of the compound

SMILES | solubility [1] [µg/mL] | GI50 [2] [µM] | pIC50 [3] | GI50 [4] [µM] | pIC50 [4] | inhibition [5] | solubility [6] [µg/mL]
O=C(O)c1ccc(C(=O)/C(=C\c2ccc(F)c([N+](=O)[O-])c2)SCc2ccc(Cl)cc2Cl)cc1 | < 1000 | 1 | 5.60 | < 1 | 6.40 | – | –
O=C(O)c1ccc(C(=O)/C(=C\c2ccc(Cl)c([N+](=O)[O-])c2)SCc2ccc(Br)cc2)cc1 | < 1000 | 0.5 | 5.00 | 1 | 6.15 | – | –
O=C(O)c1ccc(C(=O)/C(=C\c2ccc(O)c([N+](=O)[O-])c2)SCc2ccc(Br)cc2)cc1 | < 1000 | 50 | < 4.70 | 50 | 4.12 | – | –
O=C(O)c1ccc(C(=O)/C(=C\c2ccc(O)c(Br)c2)SCc2ccc(Br)cc2)cc1 | < 1000 | 25 | < 4.70 | 25 | 4.46 | – | –
O=C(O)c1ccc(C(=O)/C(=C\c2ccc([N+](=O)[O-])cc2F)SCc2ccc(Br)cc2)cc1 | < 1000 | – | < 4.70 | – | 5.12 | – | –
O=C(O)c1ccc(C(=O)/C(=C\c2ccc(Br)c([N+](=O)[O-])c2)SCc2ccc(F)cc2)cc1 | < 1000 | 1 | 4.82 | < 1 | 6.40 | – | –
O=C(O)c1ccc(C(=O)/C(=C\c2ccc(F)c([N+](=O)[O-])c2)SCc2ccc(C(F)(F)F)cc2)cc1 | < 1000 | 1 | 6.70 | < 1 | 6.40 | Active | –
O=C(/C(=C\c1ccc(F)c([N+](=O)[O-])c1)SCc1ccc(F)cc1)c1ccc(C(=O)N2CCN(CCO)CC2)cc1 | > 10000 | – | 6.30 | – | 6.30 | Active | > 10000
O=C(O)c1ccc(C(=O)/C(=C\c2ccc(Cl)c([N+](=O)[O-])c2)S(=O)(=O)Cc2ccc(Br)cc2)cc1 | < 1000 | 25 | < 4.70 | 25 | 4.60 | – | –
CCN(CC)CCNC(=O)c1ccc(C(=O)/C(=C\c2ccc(F)c([N+](=O)[O-])c2)SCc2ccc(Br)cc2)cc1 | > 10000 | – | 6.30 | – | 6.30 | – | > 10000
O=C(O)c1ccc(C(=O)/C(=C\c2ccc(Cl)c([N+](=O)[O-])c2)SCc2ccc(Cl)cc2)cc1 | < 1000 | 1 | 5.00 | < 1 | 6.30 | – | –
COc1cc(/C=C(/SCc2ccc(Br)cc2)C(=O)c2ccc(C(=O)O)cc2)ccc1F | < 1000 | 1 | < 4.70 | 1 | 4.70 | – | –
O=C(O)c1ccc(C(=O)/C(=C\c2ccc(F)c([N+](=O)[O-])c2)SCc2ccccc2Cl)cc1 | < 1000 | 1 | 5.00 | 1 | 6.30 | – | –
O=C(O)c1ccc(C(=O)/C(=C\c2ccc(Br)c([N+](=O)[O-])c2)SCc2ccc(Cl)cc2Cl)cc1 | < 1000 | 1 | 5.60 | < 1 | 6.22 | – | –
O=C(O)c1ccc(C(=O)/C(=C\c2ccc(Cl)c([N+](=O)[O-])c2)SCc2ccccc2F)cc1 | < 1000 | 1 | 5.00 | < 1 | 6.10 | – | –
O=C(O)c1ccc(C(=O)/C(=C\c2ccc(Cl)c([N+](=O)[O-])c2)SCc2ccc(F)cc2)cc1 | < 1000 | 1 | 5.60 | < 1 | 6.30 | – | –
CN1CCN(CCNC(=O)c2ccc(C(=O)/C(=C\c3ccc(F)c([N+](=O)[O-])c3)SCc3ccc(Br)cc3)cc2)CC1 | > 10000 | 1 | 5.60 | 1 | 5.60 | Active | > 10000
O=C(O)c1ccc(C(=O)/C(=C\c2ccc(F)c([N+](=O)[O-])c2)SCc2ccc(F)cc2)cc1 | < 1000 | 1 | 5.60 | < 1 | 6.40 | – | –
O=C(O)c1ccc(C(=O)/C(=C\c2ccc(Br)c([N+](=O)[O-])c2)SCc2ccc(Br)cc2)cc1 | < 1000 | 1 | 5.00 | < 1 | 6.05 | – | –
O=C(O)c1ccc(C(=O)/C(=C\c2ccc(F)c([N+](=O)[O-])c2)Sc2ccc(Br)cc2)cc1 | < 1000 | – | 4.70 | – | 5.82 | – | –
O=C(O)c1ccc(C(=O)/C(=C\c2ccc(F)c([N+](=O)[O-])c2)SCc2ccc(Cl)cc2)cc1 | < 1000 | 50 | 5.60 | 10 | 6.30 | – | –
COC(=O)c1ccc(C(=O)/C(=C\c2ccc(F)c([N+](=O)[O-])c2)SCc2ccc(Br)cc2)cc1 | < 1000 | – | 6.12 | – | 6.52 | Active | –

SMILES | solubility [1] [µg/mL] | GI50 [2] [µM] | pIC50 [3] | GI50 [4] [µM] | pIC50 [4] | inhibition [5] | solubility [6] [µg/mL]
O=C(O)c1ccc(C(=O)/C(=C\c2ccc(Br)c([N+](=O)[O-])c2)SCc2ccc(Cl)cc2)cc1 | < 1000 | < 1 | 5.60 | < 1 | 6.22 | – | –
O=C(O)c1ccc(C(=O)/C(=C\c2ccc(Cl)c([N+](=O)[O-])c2)SCc2ccc(Cl)cc2Cl)cc1 | < 1000 | 1 | 5.60 | < 1 | 6.22 | – | –
O=C(O)c1ccc(C(=O)/C(=C\c2ccc(F)c([N+](=O)[O-])c2)[S+]([O-])Cc2ccc(Br)cc2)cc1 (configuration not stated) | < 1000 | – | < 4.70 | – | 4.12 | – | –
O=C(O)c1ccc(C(=O)/C(=C\c2ccc(F)c([N+](=O)[O-])c2)S(=O)(=O)Cc2ccc(Br)cc2)cc1 | < 1000 | – | < 4.70 | – | 5.30 | – | –
O=C(/C(=C\c1ccc(F)c([N+](=O)[O-])c1)SCc1ccc(F)cc1)c1ccc(F)cc1 | < 1000 | 1 | 5.60 | < 1 | 6.22 | – | –
O=C(/C(=C\c1ccc(F)c([N+](=O)[O-])c1)SCc1ccc(Br)cc1)c1ccc(C(=O)N2CCN(CCO)CC2)cc1 | > 10000 | 0.75 | 6.30 | < 0.25 | 6.30 | Active | > 10000
Cc1ccc(CS/C(=C/c2ccc(F)c([N+](=O)[O-])c2)C(=O)c2ccc(C(=O)O)cc2)cc1 | < 1000 | 1 | 5.60 | < 1 | 6.52 | – | –
O=C(O)c1ccc(C(=O)/C(=C\c2ccc([N+](=O)[O-])c(F)c2)SCc2ccc(Br)cc2)cc1 | < 1000 | – | < 4.70 | – | 5.30 | – | –
O=C(O)c1ccc(C(=O)/C(=C\c2ccc(F)c([N+](=O)[O-])c2)SCc2ccccc2)cc1 | < 1000 | – | 5.60 | – | 6.52 | – | –
O=C(O)c1ccc(C(=O)/C(=C\c2ccc(F)cc2[N+](=O)[O-])SCc2ccc(Br)cc2)cc1 | < 1000 | – | < 4.70 | – | 4.70 | – | –
O=C(O)c1ccc(C(=O)/C(=C\c2cc([N+](=O)[O-])ccc2F)SCc2ccc(Br)cc2)cc1 | < 1000 | – | < 4.70 | – | 5.12 | – | –
Cc1ccc(CS/C(=C/c2ccccc2F)C(=O)c2ccc(Cl)cc2)cc1 | – | 10 | – | 1 | – | – | –
O=C(/C(=C\c1ccc(Cl)cc1)S(=O)(=O)c1ccc(Cl)cc1)c1ccc(Cl)cc1 | – | 25 | – | 10 | – | – | –
Cc1ccc(S(=O)(=O)/C(=C/c2ccc(Oc3ccccc3)cc2)C(=O)c2ccc(Cl)cc2)cc1 | – | 1 | – | 1 | – | – | –
COc1ccc(/C=C(/SCc2ccc(Cl)cc2)C(=O)c2ccc(C(=O)O)cc2)cc1 | – | 10 | – | 10 | – | – | –
Cc1ccc(S(=O)(=O)/C(=C/c2c(O)cc(O)cc2O)C(=O)c2ccc(Cl)cc2)cc1 | – | > 100 | – | > 100 | – | – | –
CCOc1ccc(/C=C(\C(=O)c2ccc(Cl)cc2)S(=O)(=O)Cc2ccc(C)cc2)cc1OC | – | 10 | – | 10 | – | – | –
O=C(/C(=C\c1ccc(O)c([N+](=O)[O-])c1)SCc1ccc(Br)cc1)c1ccc([N+](=O)[O-])cc1 | – | 10 | – | 10 | – | – | –
COc1cc(OC)c(C=C(SCc2ccccc2Cl)C(=O)c2ccc(Cl)cc2)c(OC)c1 | – | 25 | – | 10 | – | – | –
COc1ccc(/C=C(/SCc2ccc(F)cc2)C(=O)c2ccc(Cl)cc2)c(OC)c1OC | – | 10 | – | 10 | – | – | –
Cc1ccc(CS/C(=C/c2cc(C)ccc2C)C(=O)c2ccc(Cl)cc2)cc1 | – | 10 | – | 10 | – | – | –
